The nature of assay [1]: Inhibition of alpha-glucosidase at 200 uM using para-nitrophenyl substrate.
Assay [2] in a line: Inhibition of alpha-glucosidase using para-nitrophenyl substrate.
Assay [3] in a line: Inhibition of Aspergillus oryzae Beta-galactosidase at 400 uM. In a few lines:
(§1)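 β-Galactosidase from Aspergillus oryzae (9.4 unit/mg solid) assayed by a modified literature method. Values are means of ≥3 determinations. NA means <20% inhibition at 400 μM. Maximum inhibition recorded at the top concentration tested (400 or 200 μM).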

The nature of assay [4]: Inhibition of Aspergillus oryzae Beta-galactosidase. In a few lines:
as §1

Assay [5] in a line: Inhibition of beta-glucosidase using salicin substrate. In a few lines:
(§2)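 β-Glucosidase added to 1 mL mix of inhibitor, 5.0 mM salicin, 0.1 M NaAc-HAc pH 5.0, then reacted 10 min at 40 °C. Stopped with DNS reagent and developed 5 min in boiling water. Reducing sugar read at 540 nm against a glucose standard. Triplicates at five concentrations bracketing an estimated IC50. Maximum inhibition recorded at the top concentration tested (400 or 200 μM).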

Assay [6] in a line: Effect on secondary structure of alpha-glucosidase assessed as beta-sheet content at 0.5 uM at circular dichroism method. The method in brief: (§3)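 Yeast α-glucosidase secondary structure measured by far-UV CD (186-240 nm), protein 0.53-0.66 mg/mL, 0.1 cm quartz cuvette, 5 accumulations per spectrum. Spectra recorded after exposure to inhibitor and compared with enzyme alone. α-helix, β-sheet, β-turn and random fractions estimated by secondary-structure deconvolution.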

The nature of assay [7]: Effect on secondary structure of alpha-glucosidase assessed as alpha-helix content at 0.5 uM bt circular dichroism method. The method in brief: as §3
The nature of assay [8]: Inhibition of alpha-glucosidase using para-nitrophenyl substrate by dose responsive study.
A short description of assay [9]: Effect on secondary structure of alpha-glucosidase assessed as beta-turn content at 0.5 uM at circular dichroism method. The method in brief:
as §3

Assay [10] in a line: Effect on secondary structure of alpha-glucosidase assessed as random content at 0.3 uM at circular dichroism method. The method in brief:
as §3

Assay [11] in a line: Noncompetitive inhibition of alpha-glucosidase by Lineweaver-Burk plot. In a few lines:
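Yeast α-glucosidase (50 μL, 10 U/mL) preincubated with inhibitor at 37 °C for 1 h, then PNP glycoside substrate added at varying concentrations. Rate of PNP hydrolysis read at several inhibitor concentrations. Mode assigned from Lineweaver-Burk (1/rate vs 1/[substrate]) double-reciprocal plots. Ki taken from Dixon plot and averaged over the inhibitor concentrations.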

The nature of assay [12]: Effect on secondary structure of alpha-glucosidase assessed as alpha-helix content at 0.3 uM at circular dichroism method. In a few lines: as §3
Assay [13] in a line: Effect on secondary structure of alpha-glucosidase assessed as random content at 0.5 uM at circular dichroism method. The method in brief: as §3
Assay [14] is described as follows: Effect on secondary structure of alpha-glucosidase assessed as beta-turn content at 0.3 uM at circular dichroism method. In a few lines:
as §3

Assay [15] is described as follows: Slow binding inhibition of alpha-glucosidase compound administered 1 hr at 37 degC before initiation of enzyme reaction using para-nitrophenyl substrate. The method in brief: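 Yeast α-glucosidase preincubated with inhibitor at 37 °C for 1 h before the reaction is started with PNP glycoside substrate.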
A short description of assay [16]: Inhibition of beta-glucosidase at 200 uM using salicin substrate. In a few lines:
as §2

The nature of assay [17]: Inhibition of alpha-glucosidase compound administered simultaneously with para-nitrophenyl substrate. In a few lines:
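Yeast α-glucosidase assay with PNP glycoside substrate, inhibitor and substrate added together with no preincubation.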

Assay [18] in a line: Inhibition of Aspergillus oryzae Beta-galactosidase at 200 uM. In a few lines: as §1
Assay [19] in a line: Effect on secondary structure of alpha-glucosidase assessed as beta-sheet content at 0.3 uM at circular dichroism method. In a few lines:
as §3

Assay [20] is described as follows: Inhibition of beta-glucosidase at 400 uM using salicin substrate. In a few lines: as §2

Activity calls are given as the source filed them. No cut-off for these calls is given here. A value given as a limit tells only on which side of the number the result lay.

On to `O=c1ccc2cc(O)ccc2o1`, for which, in assay [1], the inhibition is under 20%.
The molecule `COc1ccc2c(OC)cc(=O)oc2c1C` had an inhibition in assay [1] of under 20%.
Take `Cc1cc(=O)oc2c(O)c(O)ccc12` [4-METHYLDAPHNETIN]: the IC50 in assay [2] came to 52.7 µM.
For `OC[C@H]1NC[C@H](O)[C@@H](O)[C@@H]1O` [DUVOGLUSTAT], the IC50 in [2] was found to be 35.5 µM.
On to `O=c1ccc2cc(O)c(O)cc2o1`, for which the inhibition in assay [1] was under 20%.
Take `Cc1cc(=O)oc2cc(O)c(O)cc12` [4-METHYLESCULETIN]: in assay [2], the IC50 came to 94.2 µM.
In [3], `Cc1cc(=O)oc2cc(O)cc(O)c12` [5,7-DIHYDROXY-4-METHYLCOUMARIN] yielded an inhibition of 53.9%. In addition, the results for the IC50 in assay [4] (read-out: IC50), in assay [2] and in assay [5] (read-out: IC50) were over 200 µM, 64.6 µM and 45.4 µM, respectively.
In assay [2], `COc1ccc2c(OC)cc(=O)oc2c1` showed an IC50 of over 100 µM.
`Cc1ccc2oc(=O)cc(O)c2c1` displayed an inhibition in assay [1] of under 20%.
Turning to `COc1ccc2c(O)cc(=O)oc2c1`, it took 96.1 µM to reach half-maximal inhibition in assay [2] (IC50).
For `O=c1c(-c2ccc(O)cc2)coc2cc(O)cc(O)c12` [GENISTEIN], in assay [2], the IC50 is 12.4 µM.
For the molecule `O=c1oc2cc(O)ccc2c(O)c1-c1c(O)ccc(O)c1-c1c(O)c2ccc(O)cc2oc1=O`, the Activity stood at 30% in assay [6]; 32.7% in assay [7]; 9.2% in [9]; 29.4% in assay [10]; 33.4% in [12]; 28.1% in assay [13]. The Activity in assay [14] came out at 13.4%; in [19] it was 23.8%. The values for the inhibition result in [8], in assay [16] and in assay [18] were “Dose-dependent effect”, 23% and 2%, respectively. Moreover, the IC50 in assay [4] (read-out: IC50) was over 200 µM; in [2], 0.86 µM; in assay [5] (read-out: IC50), over 200 µM; in assay [17], 88.4 µM. Besides, in [11], affinity was put at a Ki of 0.587 µM. Besides, in assay [15], the inhibition entry is “Active”.
Turning to `O=c1cc(O)c2ccc(O)cc2o1`, the Activity in assay [6] came to 7.4%; in assay [7] it was 37.1%; in [9], 21.4%; in [10] it was 29.4%; in assay [12], 47.1%; in [13] it was 34.1%. The Activity was found to be 18% in [14] and 5.3% in assay [19]. The inhibition amounted to 0% in assay [3] and 36.7% in assay [20]. In addition, the values for the IC50 result in [4], in [2] and in [5] (read-out: IC50) were “Not Active”, 38.9 µM and over 400 µM, respectively.
For the molecule `O=c1oc2ccccc2cc1O` [3-HYDROXYCOUMARIN], the inhibition in assay [3] was 0%. Also, the 50% inhibitory concentration (IC50) entry in assay [4] was “Not Active”; in assay [2], 35.3 µM; in [5], “Not Active”.
Regarding `Cc1cc(=O)oc2cc(O)ccc12` [HYMECROMONE], in assay [2], half-maximal inhibition (IC50) was put at 56.2 µM.
Take `Cc1c(O)ccc2c(O)cc(=O)oc12`: in [3], the inhibition is 0%. In addition, the IC50 entry in assay [4] is “Not Active”; in assay [2], 50.5 µM; in assay [5] (read-out: IC50), 87.6 µM.

Source of the values: ChEMBL document CHEMBL1629531, “Hydroxycoumarin derivatives: novel and potent α-glucosidase inhibitors” (J Med Chem, 2010).
